Values joined by “and” are separate entries in the source; they are usually repeats but may differ in a detail not shown here. Equal values may be shown once.
Experiments:
MCF-7 = experiment: MTS assay, breast carcinoma MCF-7; assay type: cell-based; settings: Homo sapiens, MCF7, 72 h, read-out: IC50 MCF-7
Summary of the method: (§1)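 Cells grown in RPMI 1640 with 10% FBS, 1% penicillin/streptomycin and 1% L-glutamine, trypsinised and counted by hemocytometer. Seeded at 1 × 10^3 cells/well and left 24 h at 37 °C. Test compound added at 300, 100, 50 and 10 µM for 72 h at 37 °C, then removed. […] Triplicate, mean ± SD.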

human recombinant COX-2 = target: T1, human recombinant COX-2 (Homo sapiens, UniProt P35354); experiment: In vitro COX-2 inhibition assay; assay type: biochemical; settings: for SI (selectivity index / selectivity ratio): IC50 COX-1 divided by IC50 COX-2; for IC50: IC50 COX-2
T1 sequence (P35354 18-604): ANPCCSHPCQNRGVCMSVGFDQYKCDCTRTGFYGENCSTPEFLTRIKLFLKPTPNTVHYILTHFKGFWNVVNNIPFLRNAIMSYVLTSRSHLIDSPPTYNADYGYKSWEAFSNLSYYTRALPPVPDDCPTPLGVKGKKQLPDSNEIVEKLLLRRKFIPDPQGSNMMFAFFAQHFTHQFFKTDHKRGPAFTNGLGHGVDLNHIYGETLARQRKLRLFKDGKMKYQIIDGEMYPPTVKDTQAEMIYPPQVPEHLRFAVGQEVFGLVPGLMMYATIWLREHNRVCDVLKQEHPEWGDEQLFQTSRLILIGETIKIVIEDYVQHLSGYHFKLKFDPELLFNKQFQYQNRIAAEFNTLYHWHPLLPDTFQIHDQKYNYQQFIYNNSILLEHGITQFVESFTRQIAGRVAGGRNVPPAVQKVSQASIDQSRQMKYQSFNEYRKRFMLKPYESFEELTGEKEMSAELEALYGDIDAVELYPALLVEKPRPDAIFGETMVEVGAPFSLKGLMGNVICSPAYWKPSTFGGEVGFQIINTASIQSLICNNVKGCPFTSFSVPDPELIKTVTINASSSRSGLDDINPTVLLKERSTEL

[1] = MTS cytotoxicity assay, normal cell line LX-2; assay type: cell-based; settings: human, LX-2 cells (normal cell line), CC50 LX-2, normal cell line
Summary of the method: (§2)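 LX-2 cells seeded at 1 × 10^3 cells/well and left 24 h at 37 °C. Exposed to test compound at 300, 100, 50 and 10 µM for 72 h at 37 °C, with 5-FU as positive control. […] Triplicate, mean ± SD.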

CaCo-2 = experiment: MTS assay, colorectal adenocarcinoma Caco-2; assay type: cell-based; settings: Homo sapiens, Caco-2, 72 h, read-out: IC50 CaCo-2
Summary of the method: as §1

Hep3B = experiment: MTS assay, hepatocellular carcinoma Hep3B; assay type: cell-based; settings: Homo sapiens, 72 h, read-out: IC50 Hep3B
Summary of the method: as §1

HeLa = experiment: MTS assay, cervical adenocarcinoma HeLa; assay type: cell-based; settings: Homo sapiens, 72 h, read-out: IC50 HeLa
Summary of the method: as §1

COX-1 = target: T2, COX-1 (Ovis aries, UniProt P05979); experiment: In vitro COX-1 inhibition assay; assay type: biochemical, ovine
T2 sequence (P05979 25-600): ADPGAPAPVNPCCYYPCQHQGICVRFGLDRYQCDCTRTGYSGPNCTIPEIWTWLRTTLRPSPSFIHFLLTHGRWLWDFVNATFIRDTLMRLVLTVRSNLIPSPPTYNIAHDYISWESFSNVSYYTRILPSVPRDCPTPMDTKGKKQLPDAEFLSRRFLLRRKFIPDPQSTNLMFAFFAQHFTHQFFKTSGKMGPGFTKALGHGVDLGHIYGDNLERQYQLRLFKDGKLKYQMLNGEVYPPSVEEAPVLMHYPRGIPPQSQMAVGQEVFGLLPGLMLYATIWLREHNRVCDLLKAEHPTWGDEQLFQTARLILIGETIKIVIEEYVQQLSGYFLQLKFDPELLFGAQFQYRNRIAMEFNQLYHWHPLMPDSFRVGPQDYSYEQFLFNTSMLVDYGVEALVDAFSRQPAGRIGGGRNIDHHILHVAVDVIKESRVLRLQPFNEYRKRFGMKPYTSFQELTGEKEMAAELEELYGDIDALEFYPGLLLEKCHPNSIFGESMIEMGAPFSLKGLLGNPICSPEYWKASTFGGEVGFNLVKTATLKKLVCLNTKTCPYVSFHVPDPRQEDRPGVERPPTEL

COLO205 = experiment: MTS assay, colon adenocarcinoma COLO205; assay type: cell-based; settings: Homo sapiens, COLO 205, 72 h, read-out: IC50 COLO205
Summary of the method: as §1

B16F1 = experiment: MTS assay, melanoma B16F1; assay type: cell-based; settings: Mus musculus, B16-F1, 72 h, read-out: IC50 B16F1
Summary of the method: as §1

HepG2 = experiment: MTS assay, hepatocellular carcinoma HepG2; assay type: cell-based; settings: Homo sapiens, HepG2, 72 h, read-out: IC50 HepG2
Summary of the method: as §1

Hek293t cells = experiment: MTS cytotoxicity assay, normal cell line Hek293t; assay type: cell-based; settings: read-out: CC50 Hek293t, 72 h
Summary of the method: as §1

LX-2 cells = experiment: MTS cytotoxicity assay, normal cell line LX-2; assay type: cell-based; settings: read-out: CC50 LX-2, normal cell line
Summary of the method: as §2

| IC50 (MCF-7) [µM] | SI (selectivity index / selectivity ratio) (human recombinant COX-2) | IC50 (human recombinant COX-2) | IC50 (CaCo-2) [µM] | IC50 (Hep3B) [µM] | IC50 (HeLa) [µM] | IC50 (COX-1) [µM] | IC50 (COLO205) [µM] | IC50 (B16F1) [µM] | IC50 (HepG2) [µM] | Structure (SMILES) | CC50 at 72 h [1] [µM] | CC50 (Hek293t cells) [µM] | CC50 (LX-2 cells) [µM] |
| --- | --- | --- | --- | --- | --- | --- | --- | --- | --- | --- | --- | --- | --- |
| > 300 | 2.766 and 2.76 | 0.95 µM and 0.958 µM | > 300 | > 300 | > 300 | 2.65 ± 0.78 | > 300 | > 300 | 60.8 ± 2.76 | COc1cccc(-c2nc(C)c(C(=O)Nc3cc(OC)c(OC)c(OC)c3)s2)c1 [2a, 2-(3-Methoxyphenyl)-4-methyl-N-(3,4,5-trimethoxyphenyl)thiazole-5-carboxamide] | > 300 | – | – |
| > 300 | 1.251 | 0.19 µM and 0.191 µM | > 300 | > 300 | > 300 | 0.239 ± 0.18 | 30.8 ± 0.49 | 74.2 ± 2.44 | > 300 | COc1cccc(-c2nc(C)c(C(=O)Nc3ccc(C(C)(C)C)cc3)s2)c1 [2b, N-(4-(tert-Butyl)phenyl)-2-(3-methoxyphenyl)-4-methylthiazole-5-carboxamide] | 203.7 ± 1.89 | 117 ± 2.05 | – |
| > 300 | 0.095 | 2.91 ± 1.08 µM | > 300 | > 300 | > 300 | 0.278 ± 0.02 | > 300 | > 300 | > 300 | COc1cccc(-c2nc(C)c(C(=O)Nc3ccc(OC)c(OC)c3)s2)c1 [2c, N-(3,4-Dimethoxyphenyl)-2-(3-methoxyphenyl)-4-methylthiazole-5-carboxamide] | > 300 | – | – |
| 144 ± 2.03 | 0.685 | 2.3 ± 0.25 µM | > 300 | > 300 | > 300 | 1.57 ± 0.8 | > 300 | > 300 | > 300 | COc1cc(NC(=O)c2sc(-c3cccc(OC)c3)nc2C)cc(OC)c1 [2d, N-(3,5-Dimethoxyphenyl)-2-(3-methoxyphenyl)-4-methylthiazole-5-carboxamide] | > 300 | – | – |
| 163 ± 2.88 | 0.723 | 2.12 ± 1.48 µM | > 300 | 202.1 ± 1.99 | 223 ± 2.58 | 1.53 ± 0.92 | > 300 | > 300 | > 300 | COc1cccc(-c2nc(C)c(C(=O)Nc3ccc(SC)cc3)s2)c1 [2e, 2-(3-Methoxyphenyl)-4-methyl-N-(4-(methylthio)phenyl)thiazole-5-carboxamide] | > 300 | – | – |
| > 300 | 0.630 | 3.26 ± 1.02 µM | > 300 | > 300 | > 300 | 2.06 ± 1.21 | > 300 | > 300 | > 300 | COc1cccc(-c2nc(C)c(C(=O)Nc3ccccc3)s2)c1 [2f, 2-(3-Methoxyphenyl)-4-methyl-N-phenylthiazole-5-carboxamide] | > 300 | – | – |
| > 300 | 0.272 | 1.23 ± 0.85 µM | > 300 | > 300 | 250.8 ± 2.42 | 0.335 ± 0.19 | > 300 | > 300 | > 300 | COc1cccc(-c2nc(C)c(C(=O)Nc3cc(OC)ccc3OC)s2)c1 [2h, N-(2,5-Dimethoxyphenyl)-2-(3-methoxyphenyl)-4-methylthiazole-5-carboxamide] | > 300 | – | – |
| > 300 | 0.651 | 3.24 ± 1.11 µM | > 300 | > 300 | > 300 | 2.11 ± 1.08 | > 300 | > 300 | > 300 | COc1cccc(-c2nc(C)c(C(=O)Nc3ccc(Oc4ccccc4OC)cc3)s2)c1 [2i, N-(4-(2-Methoxyphenoxy)phenyl)-2-(3-methoxyphenyl)-4-methylthiazole-5-carboxamide] | > 300 | – | – |
| > 300 | 1.507 | 0.957 ± 0.17 µM | > 300 | 299.2 ± 2.05 | > 300 | 1.44 ± 0.51 | > 300 | > 300 | > 300 | COc1cccc(-c2nc(C)c(C(=O)Nc3cccc(C(F)(F)F)c3)s2)c1 [2j, 2-(3-Methoxyphenyl)-4-methyl-N-(3-(trifluoromethyl)phenyl)thiazole-5-carboxamide] | > 300 | – | – |
| – | – | – | – | – | – | – | – | – | – | O=c1[nH]cc(F)c(=O)[nH]1 [5-FU, reference compound] | – | 4.06 ± 1.82 | 8.45 ± 2.02 |

— article PMC10433355 (ACS Omega, 2023)
